Reference: article PMC5970367 (Chembiochem : a European journal of chemical biology, 2017)

Key:
[1] = tested on: 5′-fluorescein labeled HCV SLIIb; test: Reaction kinetics via fluorescence; assay type: biochemical, hepatitis C virus; settings: pseudo Michaelis-Menten, catalytic efficiency
Outline: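 Copper–peptide complexes were formed at 1.1:1 peptide:Cu. Each complex was added to 333 nM 5′-fluorescein-SLIIb with 1 mM ascorbic acid and 1 mM H2O2 in 20 mM HEPES (pH 7.4, 100 mM NaCl) at 25 °C. Fluorescence loss was followed at ex 491/em 518 nm and converted to RNA concentration by a calibration curve. Initial velocities were plotted against catalyst concentration and fit to Michaelis–Menten to give KM and kcat. Values are the mean of ≥3 trials.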

[2] = tested on: fluorescein-labeled IRES SLIIb; test: Time-dependent MALDI-TOF mass spectrometry of SLIIb cleavage; assay type: biochemical, hepatitis C virus
Outline: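 Reactions contained 10 μM Fl-SLIIb, 10 μM Cu–peptide, 1 mM ascorbate and 1 mM H2O2, and were sampled at 2–180 min. They were quenched on ice, C18-desalted, and analysed by negative-ion reflectron MALDI-TOF (HPA/ammonium citrate matrix, ≥1000 shots). Peaks with m/z >1500 and S/N >5 were assigned against expected product masses. Products were summed per overhang type and expressed as a fraction at each time point. Initial rate was taken from the linear region (first ~40 min).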

Substance: GGHYRAK-Cu [6-Cu]
- kcat/KM [1]: 17 M⁻¹ s⁻¹
- Initial Rate (%Overhang/min), 2′, 3′-cPO4 ([2]; overhang 2′,3′-cyclic phosphates, MALDI-TOF time dependence): 0.7 ± 0.1 %Overhang/min
- Initial Rate (%Overhang/min), 3′-AL ([2]; overhang 3′-aldehyde, MALDI-TOF time dependence): 0.8 ± 0.1 %Overhang/min
- Initial Rate (%Overhang/min), 3′-OH ([2]; overhang 3′-hydroxyl, MALDI-TOF time dependence): 0.1 ± 0.1 %Overhang/min
- Initial Rate (%Overhang/min), 3′-PO4 ([2]; overhang 3′-phosphates, MALDI-TOF time dependence): 0.7 ± 0.2 %Overhang/min
- Initial Rate (%Overhang/min), 3′-PGA ([2]; overhang 3′-phosphoglycaldehyde, MALDI-TOF time dependence): 0.6 ± 0.1 %Overhang/min
- Initial Rate (%Overhang/min), 3′-PG ([2]; overhang 3′-phosphoglycolate, MALDI-TOF time dependence): 1.2 ± 0.1 %Overhang/min
- Initial Rate (%Overhang/min), 5′-AL ([2]; overhang 5′-aldehyde, MALDI-TOF time dependence): 0.8 ± 0.1 %Overhang/min
- Initial Rate (%Overhang/min), 5′-GemDiol ([2]; overhang 5′-geminal diol, MALDI-TOF time dependence): 0.9 ± 0.3 %Overhang/min
- Initial Rate (%Overhang/min), 5′-OH ([2]; overhang 5′-hydroxyl, MALDI-TOF time dependence): 1.2 ± 0.3 %Overhang/min
- Initial Rate (%Overhang/min), 5′-PO4 ([2]; overhang 5′-phosphate, MALDI-TOF time dependence): 1.2 ± 0.2 %Overhang/min
- Initial Rate (%Overhang/min), 5′-PPA ([2]; overhang 5′-phosphopropenal, MALDI-TOF time dependence): 1.9 ± 0.1 %Overhang/min
- Relative Initial Rate (Normalized Intensity/min × 1000), position A6 ([2]; position A6, 10 μM SLIIb, 10 μM copper-peptide): 1.7 ± 0.5 Normalized Intensity/min × 1000
- Relative Initial Rate (Normalized Intensity/min × 1000), position A15 ([2]; position A15, 10 μM SLIIb, 10 μM copper-peptide): <1 Normalized Intensity/min × 1000
- Relative Initial Rate (Normalized Intensity/min × 1000), position A19 ([2]; position A19, 10 μM SLIIb, 10 μM copper-peptide): - ^a
- Relative Initial Rate (Normalized Intensity/min × 1000), position A27 ([2]; position A27, 10 μM SLIIb, 10 μM copper-peptide): - ^a
- Relative Initial Rate (Normalized Intensity/min × 1000), position A30 ([2]; position A30, 10 μM SLIIb, 10 μM copper-peptide): 2.4 ± 0.3 Normalized Intensity/min × 1000
- Relative Initial Rate (Normalized Intensity/min × 1000), position C10 ([2]; position C10, 10 μM SLIIb, 10 μM copper-peptide): - ^a
- Relative Initial Rate (Normalized Intensity/min × 1000), position C33 ([2]; position C33, 10 μM SLIIb, 10 μM copper-peptide): 1.4 ± 0.5 Normalized Intensity/min × 1000
- Relative Initial Rate (Normalized Intensity/min × 1000), position G5 ([2]; position G5, 10 μM SLIIb, 10 μM copper-peptide): - ^a
- Relative Initial Rate (Normalized Intensity/min × 1000), position G9 ([2]; position G9, 10 μM SLIIb, 10 μM copper-peptide): - ^a
- Relative Initial Rate (Normalized Intensity/min × 1000), position G11 ([2]; position G11, 10 μM SLIIb, 10 μM copper-peptide): <1 Normalized Intensity/min × 1000
- Relative Initial Rate (Normalized Intensity/min × 1000), position G28 ([2]; position G28, 10 μM SLIIb, 10 μM copper-peptide): 2.3 ± 1.6 Normalized Intensity/min × 1000
- Relative Initial Rate (Normalized Intensity/min × 1000), position U12 ([2]; position U12, 10 μM SLIIb, 10 μM copper-peptide): - ^a
- Relative Initial Rate (Normalized Intensity/min × 1000), position U14 ([2]; position U14, 10 μM SLIIb, 10 μM copper-peptide): <1 Normalized Intensity/min × 1000
- Relative Initial Rate (Normalized Intensity/min × 1000), position U25 ([2]; position U25, 10 μM SLIIb, 10 μM copper-peptide): - ^a
- Relative Initial Rate (Normalized Intensity/min × 1000), position U26 ([2]; position U26, 10 μM SLIIb, 10 μM copper-peptide): - ^a
- Relative Initial Rate (Normalized Intensity/min × 1000), position U29 ([2]; position U29, 10 μM SLIIb, 10 μM copper-peptide): - ^a
- Relative Initial Rate (Normalized Intensity/min × 1000), position U31 ([2]; position U31, 10 μM SLIIb, 10 μM copper-peptide): - ^a
